This note sets out measurements from PMC4180220 (Drug metabolism letters, 2012).

“Also recorded” adds a separate entry of the source. Like-named read-outs stand apart in the source and are kept apart here. Bounds are passed on as bounds.

Common to all, as to type: biochemical
Series [1] has as its target T1, human P450 1A2 (Homo sapiens, UniProt P05177).
T1 sequence (P05177 1-516): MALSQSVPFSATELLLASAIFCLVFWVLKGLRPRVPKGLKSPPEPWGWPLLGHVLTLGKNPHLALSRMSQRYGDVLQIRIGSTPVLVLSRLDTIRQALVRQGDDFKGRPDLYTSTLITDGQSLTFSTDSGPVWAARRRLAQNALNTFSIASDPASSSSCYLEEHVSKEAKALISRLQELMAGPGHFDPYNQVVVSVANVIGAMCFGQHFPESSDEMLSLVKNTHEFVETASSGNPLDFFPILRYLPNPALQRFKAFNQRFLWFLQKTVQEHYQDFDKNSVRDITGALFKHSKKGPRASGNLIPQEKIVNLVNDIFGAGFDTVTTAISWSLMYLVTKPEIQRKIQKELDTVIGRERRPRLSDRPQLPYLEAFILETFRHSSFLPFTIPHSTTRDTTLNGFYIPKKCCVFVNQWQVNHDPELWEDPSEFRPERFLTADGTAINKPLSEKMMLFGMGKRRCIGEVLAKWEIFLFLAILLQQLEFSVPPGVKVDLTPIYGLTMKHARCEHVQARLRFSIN
In words: Methoxyresorufin O-demethylation.

The target in series [2] is T2, P450 1A1 (Homo sapiens, UniProt P04798).
T2 sequence (P04798 1-512): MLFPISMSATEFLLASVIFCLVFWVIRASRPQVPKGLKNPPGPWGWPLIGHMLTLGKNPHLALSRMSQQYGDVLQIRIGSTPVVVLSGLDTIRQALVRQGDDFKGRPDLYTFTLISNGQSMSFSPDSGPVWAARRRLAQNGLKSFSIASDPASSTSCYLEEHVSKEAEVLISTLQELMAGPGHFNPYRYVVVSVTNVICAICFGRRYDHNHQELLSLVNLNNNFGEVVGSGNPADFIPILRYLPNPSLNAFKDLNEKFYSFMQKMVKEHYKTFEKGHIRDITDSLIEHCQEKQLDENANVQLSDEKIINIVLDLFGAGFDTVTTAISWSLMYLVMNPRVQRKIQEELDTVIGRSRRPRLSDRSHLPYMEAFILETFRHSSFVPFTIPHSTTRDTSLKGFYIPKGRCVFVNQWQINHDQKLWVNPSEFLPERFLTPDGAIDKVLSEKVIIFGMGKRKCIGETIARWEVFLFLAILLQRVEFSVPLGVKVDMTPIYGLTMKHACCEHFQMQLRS
In words: Ethoxyresorufin O-deethylation.

Series [3] has as its target T3, human P450 2A6 (Homo sapiens, UniProt P11509).
T3 sequence (P11509 1-494): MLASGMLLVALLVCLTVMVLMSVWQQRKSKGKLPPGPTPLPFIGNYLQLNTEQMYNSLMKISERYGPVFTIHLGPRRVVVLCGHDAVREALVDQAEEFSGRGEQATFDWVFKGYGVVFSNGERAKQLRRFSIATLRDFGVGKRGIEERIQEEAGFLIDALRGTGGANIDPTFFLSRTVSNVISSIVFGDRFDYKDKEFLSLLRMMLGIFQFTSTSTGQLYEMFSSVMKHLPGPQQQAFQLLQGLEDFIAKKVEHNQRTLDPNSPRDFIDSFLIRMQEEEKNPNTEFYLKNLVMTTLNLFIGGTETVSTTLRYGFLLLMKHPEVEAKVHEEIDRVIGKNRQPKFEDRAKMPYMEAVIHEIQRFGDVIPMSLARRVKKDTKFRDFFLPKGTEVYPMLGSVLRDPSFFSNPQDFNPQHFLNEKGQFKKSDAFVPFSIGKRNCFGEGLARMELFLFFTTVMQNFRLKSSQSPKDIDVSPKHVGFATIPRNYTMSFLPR
In words: Coumarin 7-hydroxylation inhibition assay.

For series [4], the target named is T4, rat P4502B1 (Rattus norvegicus, UniProt P00176).
T4 sequence (P00176 1-491): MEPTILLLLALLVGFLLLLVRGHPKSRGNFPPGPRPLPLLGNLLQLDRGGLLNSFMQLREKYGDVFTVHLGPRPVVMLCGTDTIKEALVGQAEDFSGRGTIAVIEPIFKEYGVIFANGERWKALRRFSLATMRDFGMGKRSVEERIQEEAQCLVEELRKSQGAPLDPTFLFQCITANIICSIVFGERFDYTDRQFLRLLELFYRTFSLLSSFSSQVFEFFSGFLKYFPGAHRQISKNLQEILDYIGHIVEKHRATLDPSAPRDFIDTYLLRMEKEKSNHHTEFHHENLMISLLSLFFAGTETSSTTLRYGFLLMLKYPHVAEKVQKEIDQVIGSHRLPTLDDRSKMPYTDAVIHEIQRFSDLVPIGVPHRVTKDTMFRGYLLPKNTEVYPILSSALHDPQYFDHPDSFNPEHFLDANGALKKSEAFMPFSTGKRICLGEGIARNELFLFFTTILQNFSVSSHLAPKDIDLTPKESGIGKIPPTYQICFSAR
In words: Pentoxyresorufin O-depentylation. The method in brief: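 Rat P450 2B1 supersomes (5 nM final) and resorufin pentyl ether (5 μM final) in 0.1 M potassium phosphate pH 7.6 with MgCl2; test compound in DMSO. Started with NADPH regenerating system (NADP+, glucose-6-phosphate, G6P dehydrogenase), 37°C. Resorufin fluorescence (535/585 nm) progress curves fit second-order; linear coefficient taken as activity.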

The target of series [5] is T2, P450 1A1. In words: Mechanism-based inhibition of P450 1A1. The following applies: NADPH-dependency assay. The method in brief: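 Human P450 1A1 supersomes (5 nM final) pre-incubated 5 min at 37°C with the test compound at varied concentrations in 0.1 M potassium phosphate pH 7.6 with MgCl2, with or without NADPH regenerating system. Reaction started with resorufin ethyl ether (5 μM final) plus buffer or the regenerating system. Resorufin formation followed at 535 nm ex/585 nm em, 37°C; DMSO controls.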

Setting [6] is: compounds of this study, log conversion of the IC50.
Setting [7] is: read-out: IC50 2A6, human P450 2A6 supersomes, coumarin 5 μM, Dixon plot.

One may read the IC50 as the concentration that inhibits the measured activity by half. On to `O=c1cc(-c2ccccc2O)oc2ccccc12` [2′-HF, reference compound], for which, in series [1] (setting [6]), the “Actual (EL) logIC50 (9-logIC50), P450 1A2” value is given as 5.0273. In series [2] (setting [6]), the “Actual (EL) logIC50 (9-logIC50), P450 1A1” value was 4.7518. Moreover, the IC50 in series [3] (setting [7]) is > 50 µM.

With `C#CCOc1ccccc1-c1cc(=O)c2ccccc2o1` [2′-PF, 2′-flavone propargyl ether], in series [1] (setting [6]), the “Actual (EL) logIC50 (9-logIC50), P450 1A2” value amounted to 5.8894. The “Actual (EL) logIC50 (9-logIC50), P450 1A1” value in series [2] (setting [6]) turned out to be 6.2518. Moreover, in series [3] (setting [7]), the 50% inhibitory concentration (IC50) is > 10 µM. In series [4], the “Inhibition of P450 2B1 (in words)” value is given as “inhibited”.

Consider `O=c1cc(-c2cccc(O)c2)oc2ccccc12` [3′-HF, reference compound], for which the “Actual (EL) logIC50 (9-logIC50), P450 1A2” value in series [1] (setting [6]) came to 5.0353. Besides, in series [2] (setting [6]), the “Actual (EL) logIC50 (9-logIC50), P450 1A1” value amounted to 5.3010. In addition, the half-inhibitory concentration (IC50) in series [3] (setting [7]) was > 50 µM.

With `C#CCOc1cccc(-c2cc(=O)c3ccccc3o2)c1` [3′-PF, 3′-flavone propargyl ether], the “Mechanism-based inhibition of P450 1A1 (in words)” value in series [5] is on record as “ability to cause mechanism-based inhibition; also recorded: exhibited mechanism-based inhibition”. The “Actual (EL) logIC50 (9-logIC50), P450 1A2” value in series [1] (setting [6]) amounted to 6.1739. The “Actual (EL) logIC50 (9-logIC50), P450 1A1” value in series [2] (setting [6]) is on record as 7.6990. Further, the 50% inhibitory concentration (IC50) in series [3] (setting [7]) is > 10 µM.

As to `O=c1cc(-c2ccc(O)cc2)oc2ccccc12` [4′-HF, reference compound], the “Actual (EL) logIC50 (9-logIC50), P450 1A2” value in series [1] (setting [6]) is listed as 5.1858. In addition, the “Actual (EL) logIC50 (9-logIC50), P450 1A1” value in series [2] (setting [6]) stood at 4.7378. Also, the IC50 in series [3] (setting [7]) was > 50 µM.

For the molecule `C#CCOc1ccc(-c2cc(=O)c3ccccc3o2)cc1` [4′-PF, 4′-flavone propargyl ether], in series [1] (setting [6]), the “Actual (EL) logIC50 (9-logIC50), P450 1A2” value is listed as 5.8962. Further, the “Actual (EL) logIC50 (9-logIC50), P450 1A1” value in series [2] (setting [6]) was found to be 6.1871. In addition, in series [3] (setting [7]), the IC50 is > 10 µM.

On to `O=c1cc(-c2ccccc2)oc2cccc(O)c12` [Compound 5-HF, 5-hydroxy flavone, reference compound], for which the IC50 in series [3] and in series [4] was > 50 µM each time.

Turning to `C#CCOc1cccc2oc(-c3ccccc3)cc(=O)c12` [Compound 5-PF, 5-flavone propargyl ether], the “Actual (EL) logIC50 (9-logIC50), P450 1A2” value in series [1] (setting [6]) is 6.4202. Moreover, the “Actual (EL) logIC50 (9-logIC50), P450 1A1” value in series [2] (setting [6]) was 5.7959. For the same molecule, the IC50 in series [3] (setting [7]) is > 10 µM.

In the case of `O=c1cc(-c2ccccc2)oc2ccc(O)cc12` [Compound 6-HF, reference compound], in series [1] (setting [6]), the “Actual (EL) logIC50 (9-logIC50), P450 1A2” value came to 5.1599. In addition, the “Actual (EL) logIC50 (9-logIC50), P450 1A1” value in series [2] (setting [6]) amounted to 4.9080. In addition, the IC50 in series [3] (setting [7]) is > 50 µM.

Turning to `C#CCOc1ccc2oc(-c3ccccc3)cc(=O)c2c1` [Compound 6-PF, 6-flavone propargyl ether], the “Actual (EL) logIC50 (9-logIC50), P450 1A1” value in series [2] (setting [6]) was found to be 6.4318. Besides, in series [3] (setting [7]), the IC50 is > 10 µM.

Consider `C#CCOc1ccc2c(c1)C(=O)CC(c1ccccc1)O2` (centres unmarked) [Compound 6-PFN, 6-flavanone propargyl ether], for which the IC50 in series [1] is > 10 µM; in series [2], 5.77 µM; in series [3] it was > 10 µM. The “Inhibition of P450 1A2 (in words)” value in series [1] was “did not show inhibition”. Moreover, in series [2], the “Actual (EL) logIC50 (9-logIC50), P450 1A1” value amounted to 5.2388. For the same molecule, the “Inhibition of P450 2B1 (in words)” value in series [4] is given as “inhibited”.

Take `O=c1cc(-c2ccccc2)oc2cc(O)ccc12` [Compound 7-HF, 7-hydroxy flavone, reference compound]: the “Mechanism-based inhibition of P450 1A1 (in words)” value in series [5] is listed as “exhibited mechanism-based inhibition”. Besides, the IC50 in series [1] is 2.55 µM; in series [2], 6.79 µM; in series [3], > 50 µM; in series [4] it was > 50 µM.

As to `C#CCOc1ccc2c(=O)cc(-c3ccccc3)oc2c1` [Compound 7-PF, 7-flavone propargyl ether], the IC50 in series [3] (setting [7]) was > 10 µM.

Consider `C#CCOc1ccc2c(c1)OC(c1ccccc1)CC2=O` (centres unmarked) [Compound 7-PFN, 7-flavanone propargyl ether], for which, in series [1], the “Actual (EL) logIC50 (9-logIC50), P450 1A2” value turned out to be 6.0132 and inhibition was half-maximal at 0.97 µM (IC50). Also, in series [2], the “Actual (EL) logIC50 (9-logIC50), P450 1A1” value is 5.2233 and the IC50 amounted to 5.98 µM. In series [3], the IC50 is > 10 µM.
